# According to ChEMBL document CHEMBL5036331 (J Med Chem, 2021):
# The source made the active and inactive calls. The rule behind the calls is not given here.
# Key:
# [1] = Aqueous solubility of the compound at pH 6.5 for 24 hrs by HPLC-MS/MS; format: physicochemical
# [2] = Clearance in Wistar-Han rat hepatocytes at 1 uM measured for 2 to 90 mins by LC-MS/MS; format: ADME, cell-based, Hepatocyte; settings: Wistar-Han, time 2-90 min
# [3] = tested on: A2780; assay: cells; format: functional, cell-based; settings: Homo sapiens, A2780, 96 h
# [4] = Metabolic stability in Wistar-Han rat hepatocytes at 1 uM measured for 2 to 90 mins by LC-MS/MS; format: ADME, cell-based, Hepatocyte; settings: time 2-90 min
# [5] = Apparent permeability of the compound across apical side to basolateral side in human CaCo-2 cells at 2 uM incubated for 2 hrs; format: ADME, cell-based
# In short: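 Caco-2 monolayers with TEER of at least 400 Ω·cm². Compound (predissolved in DMSO) added apically or basolaterally at a final 2 μM and incubated 2 h at 37 °C, in triplicate. Both compartments were sampled before and after, MeOH-precipitated and analysed by LC–MS/MS. Papp = (Vr/P0)(1/S)(P2/t).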
# [6] = Efflux ratio of apparent permeability across basolateral to apical side over apical to basolateral side in human Caco2 cells at 2 uM incubated for 2 hrs; settings: Caco-2
# [7] = tested on: MOLM-13; assay: cells; format: functional, cell-based; settings: Homo sapiens, MOLM-13, 96 h
# [8] = Aqueous solubility of the compound at pH 4 for 24 hrs by HPLC-MS/MS; format: physicochemical
# [9] = Clearance in Wistar-Han rat Liver microsomes at 1 uM measured for 2 to 90 mins by LC-MS/MS; format: ADME, Microsome; settings: time 2-90 min
# [10] = Clearance in Wistar-Han rat blood at 0.3 to 0.5 mg/kg, iv measured upto 24 hrs by HPLC with LC-MS/MS; format: ADME, organism-based; settings: dose 0.3-0.5 mg/kg
# [11] = Volume of distribution at steady state in Wistar-Han rat blood at 0.3 to 0.5 mg/kg, iv measured upto 24 hrs by HPLC with LC-MS/MS; format: ADME, organism-based; settings: dose 0.3-0.5 mg/kg, read-out: Vdss
# [12] = Ratio of drug level in Wistar-Han rat blood to plasma; settings: blood and plasma
# [13] = target: T1, Cytochrome P450 1A2 (Homo sapiens, UniProt P05177); assay: Inhibition of CYP1A2 in human liver microsomes using phenacetin as substrate by LC-MS/MS analysis; format: ADME; settings: read-out: INH
# T1 sequence (P05177 whole entry): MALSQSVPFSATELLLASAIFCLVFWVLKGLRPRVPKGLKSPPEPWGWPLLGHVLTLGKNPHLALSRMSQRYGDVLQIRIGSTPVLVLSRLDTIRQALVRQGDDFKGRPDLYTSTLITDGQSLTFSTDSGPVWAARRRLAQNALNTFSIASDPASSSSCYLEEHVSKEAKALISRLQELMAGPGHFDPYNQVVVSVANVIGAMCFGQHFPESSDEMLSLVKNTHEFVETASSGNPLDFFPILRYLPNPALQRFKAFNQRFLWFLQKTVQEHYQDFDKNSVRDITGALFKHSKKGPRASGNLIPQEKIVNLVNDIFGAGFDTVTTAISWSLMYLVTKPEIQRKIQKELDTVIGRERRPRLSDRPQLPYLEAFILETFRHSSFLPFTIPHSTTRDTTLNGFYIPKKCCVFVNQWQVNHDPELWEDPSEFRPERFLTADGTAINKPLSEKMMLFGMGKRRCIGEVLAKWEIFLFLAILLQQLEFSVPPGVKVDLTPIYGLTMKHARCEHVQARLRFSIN
# [14] = target: T2, Cytochrome P450 2A6 (Homo sapiens, UniProt P11509); assay: Inhibition of CYP2A6 in human liver microsomes using coumarin as substrate by LC-MS/MS analysis; format: ADME
# T2 sequence (P11509 whole entry): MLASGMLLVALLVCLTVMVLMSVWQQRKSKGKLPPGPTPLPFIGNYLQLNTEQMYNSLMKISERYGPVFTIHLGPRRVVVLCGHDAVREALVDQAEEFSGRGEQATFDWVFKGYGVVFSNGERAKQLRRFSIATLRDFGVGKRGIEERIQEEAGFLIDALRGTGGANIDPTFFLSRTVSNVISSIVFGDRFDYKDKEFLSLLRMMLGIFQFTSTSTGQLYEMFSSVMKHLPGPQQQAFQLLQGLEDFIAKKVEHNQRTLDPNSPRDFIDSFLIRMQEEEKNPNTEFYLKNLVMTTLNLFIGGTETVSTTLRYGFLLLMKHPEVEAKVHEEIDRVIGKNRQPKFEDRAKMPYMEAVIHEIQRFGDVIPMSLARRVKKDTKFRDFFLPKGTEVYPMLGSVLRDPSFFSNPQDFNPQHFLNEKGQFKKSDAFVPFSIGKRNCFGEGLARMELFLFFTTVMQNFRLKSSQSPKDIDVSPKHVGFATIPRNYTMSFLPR
# [15] = target: T3, Cytochrome P450 2B6 (Homo sapiens, UniProt P20813); assay: Inhibition of CYP2B6 in human liver microsomes using bupropion as substrate by LC-MS/MS analysis; format: ADME
# T3 sequence (P20813 whole entry): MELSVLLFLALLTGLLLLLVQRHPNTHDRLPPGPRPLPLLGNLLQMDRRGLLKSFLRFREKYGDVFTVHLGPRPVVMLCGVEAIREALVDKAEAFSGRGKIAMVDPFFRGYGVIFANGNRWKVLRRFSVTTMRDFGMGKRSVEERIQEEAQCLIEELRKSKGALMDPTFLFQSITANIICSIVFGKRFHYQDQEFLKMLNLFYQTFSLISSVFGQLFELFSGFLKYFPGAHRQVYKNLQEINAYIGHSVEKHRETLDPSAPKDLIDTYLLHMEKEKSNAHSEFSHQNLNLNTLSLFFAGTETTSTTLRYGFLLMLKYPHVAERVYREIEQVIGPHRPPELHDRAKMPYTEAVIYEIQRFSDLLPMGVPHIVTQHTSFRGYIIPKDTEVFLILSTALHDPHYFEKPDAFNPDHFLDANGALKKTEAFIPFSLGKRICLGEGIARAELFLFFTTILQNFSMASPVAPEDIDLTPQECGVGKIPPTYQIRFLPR
# [16] = target: T4, Cytochrome P450 2C8 (Homo sapiens, UniProt P10632); assay: Inhibition of CYP2C8 in human liver microsomes using amodiaquine as substrate by LC-MS/MS analysis; format: ADME; settings: read-out: INH
# T4 sequence (P10632 whole entry): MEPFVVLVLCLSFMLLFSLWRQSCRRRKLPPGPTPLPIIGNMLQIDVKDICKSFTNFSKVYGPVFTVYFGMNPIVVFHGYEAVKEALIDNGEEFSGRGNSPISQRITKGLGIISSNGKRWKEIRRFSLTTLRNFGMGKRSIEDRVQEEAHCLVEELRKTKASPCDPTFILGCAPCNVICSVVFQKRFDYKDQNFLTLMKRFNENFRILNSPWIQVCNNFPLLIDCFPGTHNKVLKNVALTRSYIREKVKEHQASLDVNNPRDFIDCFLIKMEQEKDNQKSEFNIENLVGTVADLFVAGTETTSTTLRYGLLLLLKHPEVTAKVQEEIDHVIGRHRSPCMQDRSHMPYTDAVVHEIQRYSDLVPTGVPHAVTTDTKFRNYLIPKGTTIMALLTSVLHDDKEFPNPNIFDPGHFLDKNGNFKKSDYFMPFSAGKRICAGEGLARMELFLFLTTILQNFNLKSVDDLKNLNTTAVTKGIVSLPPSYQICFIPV
# [17] = target: Cytochrome P450 2C9 (Homo sapiens, UniProt P11712); assay: Inhibition of CYP2C9 in human liver microsomes using diclofenac as substrate by LC-MS/MS analysis; format: ADME; settings: read-out: INH
# [18] = target: Cytochrome P450 2C19 (Homo sapiens, UniProt P33261); assay: Inhibition of CYP2C19 in human liver microsomes using (S)-mephenytoin as substrate by LC-MS/MS analysis; format: ADME; settings: read-out: INH
# [19] = target: Cytochrome P450 2D6 (Homo sapiens, UniProt P10635); assay: Inhibition of CYP2D6 in human liver microsomes using dextromethorphan as substrate by LC-MS/MS analysis; format: ADME; settings: read-out: INH
# [20] = target: Cytochrome P450 2E1 (Homo sapiens, UniProt P05181); assay: Inhibition of CYP2E1 in human liver microsomes using chlorzoxazone as substrate by LC-MS/MS analysis; format: ADME
# [21] = target: Cytochrome P450 3A4 (Homo sapiens, UniProt P08684); assay: Inhibition of CYP3A4 in human liver microsomes using midazolam/testosterone as substrate by LC-MS/MS analysis; format: ADME; settings: read-out: INH
# [22] = target: T1, Cytochrome P450 1A2; assay: Induction of CYP1A2 in human hepatocytes by LC-MS/MS analysis; format: ADME, cell-based, Hepatocyte
# [23] = tested on: MV4-11; assay: Antitumor activity against human MV4-11 cells xenografted in rat assessed as inhibition of tumor growth at 12 mg/kg, po administered for 15 days; format: functional, organism-based; settings: time 15.0 day
# In short: (§1)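 Rat MV4-11 xenograft, oral dosing at 12 mg/kg daily for 15 days. Tumor growth was monitored during treatment and for a further 30 days without treatment.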
# [24] = tested on: MV4-11; assay: Antitumor activity against human MV4-11 cells xenografted in rat assessed as inhibition of tumor growth at 12 mg/kg, po administered for 15 days measured after without treatment for additional 30 days; format: functional, organism-based; settings: time 15.0 day; in short: as §1
# [25] = Half life in Wistar-Han rat blood at 0.3 to 0.5 mg/kg, iv measured upto 24 hrs by HPLC with LC-MS/MS; format: ADME, organism-based; settings: dose 0.3-0.5 mg/kg
# Cytochrome P450 2E1, sequence (P05181 whole entry): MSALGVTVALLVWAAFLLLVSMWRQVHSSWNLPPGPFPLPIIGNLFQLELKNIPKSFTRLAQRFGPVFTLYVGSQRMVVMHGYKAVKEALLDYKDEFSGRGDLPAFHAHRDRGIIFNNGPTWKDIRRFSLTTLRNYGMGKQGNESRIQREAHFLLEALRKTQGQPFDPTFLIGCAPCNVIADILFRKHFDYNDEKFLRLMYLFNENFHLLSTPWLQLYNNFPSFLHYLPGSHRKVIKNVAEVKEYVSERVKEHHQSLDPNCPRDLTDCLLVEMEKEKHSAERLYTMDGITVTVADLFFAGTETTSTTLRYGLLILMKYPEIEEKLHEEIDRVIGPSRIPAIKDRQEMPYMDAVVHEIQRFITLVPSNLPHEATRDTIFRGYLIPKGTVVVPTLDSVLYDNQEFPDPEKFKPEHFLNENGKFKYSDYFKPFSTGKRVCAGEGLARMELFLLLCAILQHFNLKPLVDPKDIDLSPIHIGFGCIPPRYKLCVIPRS
# Cytochrome P450 2D6, sequence (P10635 whole entry): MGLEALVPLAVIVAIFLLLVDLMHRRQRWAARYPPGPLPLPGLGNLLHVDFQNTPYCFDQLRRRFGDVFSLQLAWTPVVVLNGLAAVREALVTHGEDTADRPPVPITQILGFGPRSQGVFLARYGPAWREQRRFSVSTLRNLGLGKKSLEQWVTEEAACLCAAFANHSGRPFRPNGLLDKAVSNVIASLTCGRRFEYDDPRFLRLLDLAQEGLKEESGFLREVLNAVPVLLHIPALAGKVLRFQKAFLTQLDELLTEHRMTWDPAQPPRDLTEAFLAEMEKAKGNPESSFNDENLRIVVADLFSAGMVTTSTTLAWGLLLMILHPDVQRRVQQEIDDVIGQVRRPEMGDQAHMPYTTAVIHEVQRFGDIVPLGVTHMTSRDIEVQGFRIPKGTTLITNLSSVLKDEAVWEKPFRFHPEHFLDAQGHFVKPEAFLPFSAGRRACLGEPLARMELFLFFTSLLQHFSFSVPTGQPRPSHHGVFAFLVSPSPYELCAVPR
# Cytochrome P450 2C9, sequence (P11712 whole entry): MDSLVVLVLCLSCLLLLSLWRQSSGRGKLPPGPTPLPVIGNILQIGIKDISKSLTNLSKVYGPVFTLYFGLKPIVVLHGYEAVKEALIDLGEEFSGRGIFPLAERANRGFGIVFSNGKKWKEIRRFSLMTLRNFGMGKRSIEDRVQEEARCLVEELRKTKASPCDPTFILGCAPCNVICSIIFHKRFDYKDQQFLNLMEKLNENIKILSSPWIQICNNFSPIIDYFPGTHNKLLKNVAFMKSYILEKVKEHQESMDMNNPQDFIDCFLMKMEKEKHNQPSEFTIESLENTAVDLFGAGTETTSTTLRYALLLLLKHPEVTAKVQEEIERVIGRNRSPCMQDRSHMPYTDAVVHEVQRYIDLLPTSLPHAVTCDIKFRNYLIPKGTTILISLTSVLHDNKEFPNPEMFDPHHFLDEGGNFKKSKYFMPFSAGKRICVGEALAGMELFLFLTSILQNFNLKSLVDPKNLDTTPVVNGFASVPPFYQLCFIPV
# Cytochrome P450 2C19, sequence (P33261 whole entry): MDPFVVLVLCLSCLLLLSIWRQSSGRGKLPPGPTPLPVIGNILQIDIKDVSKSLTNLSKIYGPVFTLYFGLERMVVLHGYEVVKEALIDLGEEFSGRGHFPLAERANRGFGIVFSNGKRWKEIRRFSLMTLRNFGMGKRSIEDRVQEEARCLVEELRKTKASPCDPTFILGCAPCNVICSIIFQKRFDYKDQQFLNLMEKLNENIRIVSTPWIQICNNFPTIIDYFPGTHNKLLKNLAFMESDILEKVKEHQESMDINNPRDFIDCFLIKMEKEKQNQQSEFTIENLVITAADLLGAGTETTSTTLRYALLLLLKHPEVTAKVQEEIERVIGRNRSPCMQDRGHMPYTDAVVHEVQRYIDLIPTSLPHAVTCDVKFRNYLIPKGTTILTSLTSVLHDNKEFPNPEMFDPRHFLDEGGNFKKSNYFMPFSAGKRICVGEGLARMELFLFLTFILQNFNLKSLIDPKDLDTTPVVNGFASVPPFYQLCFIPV
# Cytochrome P450 3A4, sequence (P08684 whole entry): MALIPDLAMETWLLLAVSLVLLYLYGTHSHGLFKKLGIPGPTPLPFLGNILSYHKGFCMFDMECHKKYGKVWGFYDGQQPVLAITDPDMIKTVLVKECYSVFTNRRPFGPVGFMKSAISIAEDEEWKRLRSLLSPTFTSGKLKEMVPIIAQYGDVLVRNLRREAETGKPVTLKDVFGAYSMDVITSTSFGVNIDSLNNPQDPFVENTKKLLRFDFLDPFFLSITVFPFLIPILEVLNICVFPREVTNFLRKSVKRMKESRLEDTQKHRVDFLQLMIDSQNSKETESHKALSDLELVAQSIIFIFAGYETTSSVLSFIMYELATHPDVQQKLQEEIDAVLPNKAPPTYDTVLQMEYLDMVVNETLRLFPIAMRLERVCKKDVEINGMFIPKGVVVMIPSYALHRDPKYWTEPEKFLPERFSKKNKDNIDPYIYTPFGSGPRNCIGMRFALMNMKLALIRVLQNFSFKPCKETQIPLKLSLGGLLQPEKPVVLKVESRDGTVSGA
Structure (SMILES),solubility at 24 h [1] [µg/mL],CLhep predicted at 1 µM [2] [mL/min/kg],IC50 [3] [nM],"Papp A→B at 2 h, 2 µM [5] [×10⁻⁶ cm/s]",other results
COc1cc(F)ccc1-c1nc(Nc2cc(F)cc(CS(=N)(=O)CCCN)c2)ncc1F (stereo not drawn),294,18.3,226,–,–
COc1cc(F)ccc1-c1nc(Nc2cc(F)c(F)c(CS(C)(=N)=O)c2)ncc1F (stereo not drawn),–,41.7,–,–,Stability [4]: Stable
COc1cc(F)ccc1-c1nc(Nc2cc(F)cc(CS(C)(=N)=O)c2)ncc1F (stereo in doubt; 9),24,28.3,–,–,–
COc1cc(F)ccc1-c1nc(Nc2cncc(CS(C)(=N)=O)c2)ncc1F (stereo not drawn),103,18.3,46,2.3,"efflux ratio at 2 h, 2 µM [6]: > 10"
COc1cc(F)ccc1-c1nc(Nc2cc(F)cc(CN)c2)ncc1F,17,50,692,–,Stability [4]: Unstable
COc1cc(F)ccc1-c1nc(Nc2cc(F)cc(CS(=O)(CCCO)=NC#N)c2)ncc1F (stereo not drawn),0.5,58.3,262,–,–
COc1cc(F)ccc1-c1nc(Nc2cc(F)cc(CS(C)(=N)=N)c2)ncc1F,155,35,184,5,clearance [10]: 55 mL/min/kg; Vd [11]: 2.2 L/kg; half-life [25]: 36 min
COc1cc(F)ccc1-c1cc(Nc2cc(CS(C)(=N)=O)ccn2)ncn1 (stereo not drawn),2,–,126,2.6,"IC50 [7]: 80 nM; solubility at 24 h [8]: 43 µg/mL; efflux ratio at 2 h, 2 µM [6]: 9.3"

# Second part, led by results:
solubility at 24 h [1] [µg/mL],CLhep predicted at 1 µM [2] [mL/min/kg],IC50 [3] [nM],"Papp A→B at 2 h, 2 µM [5] [×10⁻⁶ cm/s]",Structure (SMILES),other results
5,38.3,–,–,COc1cc(CS(C)(=N)=O)cc(Nc2ncc(F)c(-c3ccc(F)cc3OC)n2)c1 (stereo not drawn),–
479,2.83,380,3.5,COc1cc(F)ccc1-c1ncnc(Nc2cccc(CS(C)(=N)=O)c2)n1 (stereo not drawn),"IC50 [7]: 310 nM; solubility at 24 h [8]: 309 µg/mL; efflux ratio at 2 h, 2 µM [6]: 6.1; CLH [9]: 2.5 mL/min/kg; clearance [10]: 18.3 mL/min/kg; Vd [11]: 1 L/kg; blood plasma ratio [12]: 1.1; IC50 [13]: > 20000 nM; INH [14]: > 20 µM; INH [15]: > 20 µM; IC50 [16]: > 20000 nM; IC50 [17]: > 20000 nM; IC50 [18]: > 20000 nM; IC50 [19]: > 20000 nM; INH [20]: > 20 µM; IC50 [21]: > 20000 nM; Activity [22]: Not Active; Activity [23]: Active; Activity [24]: inactive"
–,–,52,–,COc1cc(F)ccc1-c1cc(Nc2cc(C[S@](C)(=N)=O)ccn2)ncc1F,IC50 [7]: 42 nM
0.2,55,37,–,COc1cc(F)ccc1-c1nc(Nc2cc(F)c(F)c(CS(C)(=O)=NC#N)c2)ncc1F (stereo not drawn),Stability [4]: Unstable
